Laboratory results reported in ChEMBL document CHEMBL3259704, “Second generation steroidal 4-aminoquinolines are potent, dual-target inhibitors of the botulinum neurotoxin serotype A metalloprotease and P. falciparum malaria” (J Med Chem, 2014).

What was measured:
[1] = Selectivity index, ratio of IC50 for human HepG2 cells to IC50 for CQ, MFQ-resistant Plasmodium falciparum TM91C235 clone Southeast asian isolate; format: toxicity, cell-based; conditions: read-out: Ratio IC50
[2] = Selectivity index, ratio of IC50 for human HepG2 cells to IC50 for CQ, MFQ-susceptible Plasmodium falciparum D6 clone Sierra 1/UNC isolate; format: toxicity, cell-based; conditions: read-out: Ratio IC50
[3] = molecular target: Botulinum neurotoxin type A (Clostridium botulinum) (UniProt P0DPI0); assay: Inhibition of Clostridium botulinum recombinant BoNT/A light chain using N-terminal acetylated, C-terminal aminated SNAP-25 (187-203) as substrate at 20 uM by reverse-phase HPLC analysis
Procedure, shortened: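 Recombinant BoNT/A LC with SNAP-25 187–203 peptide substrate in 40 mM HEPES–0.05% Tween, pH 7.3, with 0.5 mg/mL BSA and 50 μM excess Zn, at 37 °C. Quenched with TFA; reverse-phase HPLC product/substrate peak areas give percent inhibition, run in duplicate.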

[4] = molecular target: Botulinum neurotoxin type A (Clostridium botulinum, UniProt P0DPI0); assay: Inhibition of Clostridium botulinum recombinant BoNT/A light chain using N-terminal acetylated, C-terminal aminated SNAP-25 (187-203) as substrate by reverse-phase HPLC analysis
Procedure, shortened: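 Same HPLC LC cleavage assay (pH 7.3 HEPES/Tween, BSA, excess Zn, 37 °C). […] Ki comes from velocity versus substrate at several inhibitor levels, globally fit to a competitive model.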

[5] = test system: Plasmodium falciparum; assay: Resistance index, ratio of IC90 for CQ-resistant, MFQ-susceptible Plasmodium falciparum W2 clone Indochina 1 isolate to IC90 for CQ, MFQ-susceptible Plasmodium falciparum D6 clone Sierra 1/UNC isolate; format: functional
Procedure, shortened: (§1)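 SYBR Green I fluorescence (MSF) microtiter drug-sensitivity assay: malarial DNA content is the measure of in vitro parasite proliferation. Resistance index is the IC90 ratio of the resistant strain to D6.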

[6] = Selectivity index, ratio of IC50 for human HepG2 cells to IC50 for CQ-resistant, MFQ-susceptible Plasmodium falciparum W2 clone Indochina 1 isolate; format: toxicity, cell-based; conditions: read-out: Ratio IC50
[7] = test system: HepG2; assay: Cytotoxicity against human HepG2 cells assessed as cell viability after 48 hrs by MTT assay; format: cell-based; conditions: HepG2, 48 h
[8] = test system: Plasmodium falciparum; assay: Antimalarial activity against CQ-resistant, MFQ-susceptible Plasmodium falciparum W2 clone Indochina 1 isolate assessed as inhibition of parasite proliferation by MSF assay; format: functional, organism-based; procedure, shortened: as §1
[9] = test system: Plasmodium falciparum; assay: Resistance index, ratio of IC90 for CQ, MFQ-resistant Plasmodium falciparum TM91C235 clone Southeast asian isolate to IC90 for CQ, MFQ-susceptible Plasmodium falciparum D6 clone Sierra 1/UNC isolate; format: functional; procedure, shortened: as §1
[10] = test system: Plasmodium falciparum; assay: Antimalarial activity against CQ, MFQ-resistant Plasmodium falciparum TM91C235 clone Southeast asian isolate assessed as inhibition of parasite proliferation by MSF assay; format: functional, organism-based; procedure, shortened: as §1
[11] = test system: Plasmodium falciparum; assay: Antimalarial activity against CQ, MFQ-susceptible Plasmodium falciparum D6 clone Sierra 1/UNC isolate assessed as inhibition of parasite proliferation by MSF assay; format: functional, organism-based; procedure, shortened: as §1

Chain of Botulinum neurotoxin type A (P0DPI0 2-448 limits assumed): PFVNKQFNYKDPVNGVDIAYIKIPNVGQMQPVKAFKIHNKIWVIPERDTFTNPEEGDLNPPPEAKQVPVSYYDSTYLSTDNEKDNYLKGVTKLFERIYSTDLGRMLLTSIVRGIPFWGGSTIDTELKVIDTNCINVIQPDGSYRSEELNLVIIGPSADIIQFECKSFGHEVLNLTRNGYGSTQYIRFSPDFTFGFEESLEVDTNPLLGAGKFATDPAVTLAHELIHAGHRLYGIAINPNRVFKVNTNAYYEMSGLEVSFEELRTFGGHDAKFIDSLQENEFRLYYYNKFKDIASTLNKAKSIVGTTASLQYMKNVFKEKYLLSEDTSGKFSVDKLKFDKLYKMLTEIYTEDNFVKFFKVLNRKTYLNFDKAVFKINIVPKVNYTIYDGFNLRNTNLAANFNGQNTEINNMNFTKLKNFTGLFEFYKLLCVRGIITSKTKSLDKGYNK
Chain of Botulinum neurotoxin type A (Clostridium botulinum) (P0DPI0 2-448 limits assumed): as above

SMILES	selectivity ratio [1]	selectivity ratio [2]	inhibition [3] [%]	Ki [4] [nM]	Ratio [5]	selectivity ratio [6]	IC50 [7] [nM]	IC50 [8] [nM]	IC90 [8] [nM]	Ratio [9]	IC50 [10] [nM]	IC90 [10] [nM]	IC50 [11] [nM]	IC90 [11] [nM]	IC50 [4] [nM]
CC(=O)O[C@@H]1CC[C@@]2(C)[C@@H](C1)C[C@@H](OC(C)=O)[C@@H]1[C@@H]2C[C@H](OC(C)=O)[C@]2(C)[C@@H]([C@H](C)CCCN(C)CCNc3ccnc4cc(Cl)ccc34)CC[C@@H]12	79	242	33.3	34500	2.03	98	1810	18.6	38.6	1.73	23	32.9	7.47	19.1	
CC(=O)O[C@H]1C[C@H]2[C@@H]([C@H](OC(C)=O)C[C@@H]3C[C@H](NC(=O)OC(C)(C)C)CC[C@@]32C)[C@@H]2CC[C@H]([C@H](C)CCCNCCNc3ccnc4cc(Cl)ccc34)[C@@]12C	464	531	67.4		0.42	1740	12800	7.34	12.3	1.76	27.6	51.9	24.1	29.5	4900
CC(=O)O[C@@H]1CC[C@@]2(C)[C@@H](C1)C[C@@H](OC(C)=O)[C@@H]1[C@@H]2C[C@H](OC(C)=O)[C@]2(C)[C@@H]([C@H](C)CCCN(C)CCCNc3ccnc4cc(Cl)ccc34)CC[C@@H]12	71	229	61.1	7690	1.61	134	1580	11.8	16.9	4.52	22.3	47.3	6.91	10.5	4480
C[C@@H]1CC[C@H]2[C@@H](C)C(=O)O[C@@H]3O[C@@]4(C)CC[C@@H]1[C@]32OO4 [ARTEMISININ]					0.9			6.7	11.5	1.36	13.4	17.4	9	12.8	
CC(=O)O[C@H]1C[C@H]2[C@@H]([C@H](OC(C)=O)C[C@@H]3C[C@H](N)CC[C@@]32C)[C@@H]2CC[C@H]([C@H](C)CCCN(CCCNc3ccnc4cc(Cl)ccc34)CCC[C@@H](C)[C@H]3CC[C@H]4[C@@H]5[C@H](OC(C)=O)C[C@@H]6C[C@H](N)CC[C@]6(C)[C@H]5C[C@H](OC(C)=O)[C@]34C)[C@@]12C	7	9	92.8		1.29	10	2130	218	414	0.97	297	313	245	321	630
CC(=O)O[C@H]1C[C@H]2[C@@H]([C@H](OC(C)=O)C[C@@H]3C[C@H](O)CC[C@@]32C)[C@@H]2CC[C@H]([C@H](C)CCCNCCCCNc3ccnc4cc(Cl)ccc34)[C@@]12C	28	30	80.8			47	1580	33.8			56.3		52.1		
CC(=O)O[C@H]1C[C@H]2[C@@H]([C@H](OC(C)=O)C[C@@H]3C[C@H](N)CC[C@@]32C)[C@@H]2CC[C@H]([C@H](C)CCCN(C)CCCNc3ccnc4cc(Cl)ccc34)[C@@]12C	50	44	81.4		1.02	45	4970	110	153	0.85	100	128	112	150	1130
CC(=O)O[C@@H]1CC[C@@]2(C)[C@@H](C1)C[C@@H](OC(C)=O)[C@@H]1[C@@H]2C[C@H](OC(C)=O)[C@]2(C)[C@@H]([C@H](C)CCCNCCCCCCNc3ccnc4cc(Cl)ccc34)CC[C@@H]12	25	29	83.3			47	2640	56.4			104		91		
CC(=O)O[C@H]1C[C@H]2[C@@H]([C@H](OC(C)=O)C[C@@H]3C[C@H](NC(=O)OC(C)(C)C)CC[C@@]32C)[C@@H]2CC[C@H]([C@H](C)CCCN(C)CCNc3ccnc4cc(Cl)ccc34)[C@@]12C	144	264	30		1.07	293	2360	8.05	11.7	2.07	16.3	22.6	8.93	10.9	6780
CC(=O)O[C@H]1C[C@H]2[C@@H]([C@H](OC(C)=O)C[C@@H]3C[C@H](NS(C)(=O)=O)CC[C@@]32C)[C@@H]2CC[C@H]([C@H](C)CCCNCCNc3ccnc4cc(Cl)ccc34)[C@@]12C	222	301	74.4		1.34	131	5850	44.6	71.1	0.86	26.4	45.6	19.4	53	5090
CC(=O)N[C@@H]1CC[C@@]2(C)[C@@H](C1)C[C@@H](OC(C)=O)[C@@H]1[C@@H]2C[C@H](OC(C)=O)[C@]2(C)[C@@H]([C@H](C)CCCNCCCNc3ccnc4cc(Cl)ccc34)CC[C@@H]12	51	114	77.3		0.98	55	1450	26.4	35.8	1.09	28.1	39.9	12.8	36.5	4920
CC(=O)O[C@@H]1CC[C@@]2(C)[C@@H](C1)C[C@@H](OC(C)=O)[C@@H]1[C@@H]2C[C@H](OC(C)=O)[C@]2(C)[C@@H]([C@H](C)CCCNCCCNc3ccnc4cc(Cl)ccc34)CC[C@@H]12	67	101	81.4	5670	1.38	104	980	9.42	19	2.31	14.5	31.9	9.72	13.8	2280
CC(=O)O[C@H]1C[C@H]2[C@@H]([C@H](OC(C)=O)C[C@@H]3CC(=O)CC[C@@]32C)[C@@H]2CC[C@H]([C@H](C)CCCNCCCCCCNc3ccnc4cc(Cl)ccc34)[C@@]12C	25	27	77.2			30	1280	42.1			51.6		47.5		
CC(=O)O[C@H]1C[C@H]2[C@@H]([C@H](OC(C)=O)C[C@@H]3C[C@H](O)CC[C@@]32C)[C@@H]2CC[C@H]([C@H](C)CCCNCCCCCCNc3ccnc4cc(Cl)ccc34)[C@@]12C	50	56	62.9			60	2040	33.9			40.6		36.6		
CC(=O)O[C@@H]1CC[C@@]2(C)[C@@H](C1)C[C@@H](OC(C)=O)[C@@H]1[C@@H]2C[C@H](OC(C)=O)[C@]2(C)[C@@H]([C@H](C)CCCNCCCCNc3ccnc4cc(Cl)ccc34)CC[C@@H]12	47	55	69			107	2560	23.9			54.5		46.5		
